Data: ChEMBL document CHEMBL2177064, “Discovery and optimization of a novel spiropyrrolidine inhibitor of β-secretase (BACE1) through fragment-based drug design” (J Med Chem, 2012)

Columns and labels:
[1] = Permeability from basal to apical side of RRCK cells at 2 uM; assay type: ADME, cell-based, Canis lupus familiaris, MDCKII-LE; settings: dog, MDCK; read-out: permeability
Procedure, shortened: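 Basal→apical transfer rate of test compound at 2 μM across contiguous RRCK cell monolayers, quantified by MS.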

[2] = Intrinsic clearance in human liver microsomes assessed per mg of protein; assay type: ADME, Microsome; settings: read-out: CLH
[3] = Permeability from apical to basal side of MDCK cells; assay type: ADME, cell-based, Canis lupus familiaris; settings: dog, read-out: permeability
Procedure, shortened: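 Test compound applied at 2 μM to contiguous cell monolayers. Apical-to-basal transfer rate quantified by mass spectrometry.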

SMILES	Papp B→A at 2 µM [1] [nm/s]	microsomal CLint [2] [µL/min/mg]	Papp A→B [3] [nm/s]
O=C1Nc2ccccc2[C@@]12CN[C@@H](COCc1ccccc1)C2	239	24.7	–
O=C1Nc2ccccc2[C@@]12CN[C@@H](CCCc1ccccc1)C2	114	91.3	–
O=C1Nc2ccccc2[C@]12CCNC2	–	–	122
O=C1Nc2ccccc2[C@@]12CN[C@@H](CNCc1ccccc1)C2	135	76.7	–
O=C1Nc2ccccc2[C@@]12CN[C@@H](CNCc1cccc(C(F)(F)F)c1)C2	–	94.8	–
CNC(=O)[C@H]1C[C@]2(CN1)C(=O)Nc1ccccc12	48.6	14.3	–
O=C(NCc1ccccc1)[C@H]1C[C@]2(CN1)C(=O)Nc1ccccc12	–	15	–
COC(=O)[C@H]1C[C@]2(CN1)C(=O)Nc1ccccc12	295	–	–
O=C(OC1CCS(=O)(=O)c2ccc(Br)cc21)[C@H]1C[C@]2(CN1)C(=O)Nc1ccccc12 (mixture of isomers)	491	–	–
O=C1Nc2ccccc2[C@@]12CN[C@@H](c1ccccc1)C2 (racemic)	296	16.6	–

Further lines, with some results ahead:

Papp B→A at 2 µM [1] [nm/s]	microsomal CLint [2] [µL/min/mg]	SMILES	Papp A→B [3] [nm/s]
209	–	COC(=O)N1CCC(OC(=O)[C@H]2C[C@]3(CN2)C(=O)Nc2ccccc23)CC1	–
304	–	O=C(OCc1ccccc1)[C@H]1C[C@]2(CN1)C(=O)Nc1ccccc12	–
184	–	N#Cc1ccc(COC(=O)[C@H]2C[C@]3(CN2)C(=O)Nc2ccccc23)cc1	–
71.1	–	O=C(OCc1ccc(Br)cc1)[C@H]1C[C@]2(CN1)C(=O)Nc1ccccc12	–
102	–	N#Cc1ccc(COC(=O)[C@H]2C[C@]3(CN2)C(=O)Nc2ccccc23)cc1Br	–
227	–	N#CC1(OC(=O)[C@H]2C[C@]3(CN2)C(=O)Nc2ccccc23)CCCCC1	–
–	< 8	CN(C)C(=O)[C@H]1C[C@]2(CN1)C(=O)Nc1ccccc12	–
29.2	< 8	CN(C(=O)[C@H]1C[C@]2(CN1)C(=O)Nc1ccccc12)C1CCOCC1	–
250	–	O=C(OC1CCOCC1)[C@H]1C[C@]2(CN1)C(=O)Nc1ccccc12	–
